Here are results for 4 molecules from ChEMBL document CHEMBL1123867, “Anticonvulsant O-alkyl sulfamates. 2,3:4,5-Bis-O-(1-methylethylidene)-beta-D-fructopyranose sulfamate and related compounds” (1987).

Calls of active or inactive are those of the source. Bounds are passed on as bounds.

As usually defined, the ED50 is the dose that gives a 50% effect, or the effect in half of the subjects. By LD50 is commonly meant the dose at which mortality reaches 50%. Usually TD50 stands for the 50% point of the dose-response relation for the toxic effect studied. A lower TD50 goes with harm at a small dose.

Experiment [1] has as its system Mus musculus. The experiment in a line: Anticonvulsant activity by using a standard maximal electroshock test (MEST) in mice, by 100 mg/kg intraperitoneal administration of the compound; I=inactive. Type of experiment: functional, organism-based. Set-up: dose 100 mg/kg. In a few lines: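 Threshold electroshock: 8-mA current (60 Hz, 0.25 s) via ear-clip electrodes, the CS97 in these mice, induced hind-limb tonic extension; inhibition scored as activity. Mice given drug intraperitoneally in aqueous solution or suspension (ca. 0.1% Tween 80, distilled water). Tested at 30 min, sometimes also 240 min; ten mice per time point.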
On the technique in general: Protection in the maximal electroshock model is a classic sign of anticonvulsant action.

Experiment [2] has as its system Mus musculus. Description: Anticonvulsant activity by using a standard maximal electroshock test (MES) in mice by intraperitoneal administration of the compound. The format is functional. As to conditions: ip. In a few lines: (§1)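 Supramaximal electroshock: 50-mA current (60 Hz, 0.20 s) via corneal electrodes induced hind-limb tonic extension; inhibition of this component scored as activity. Mice dosed ip and/or po in aqueous solution or suspension (ca. 0.1% Tween 80, distilled water). Tested at 30, 60, 120 and 240 min (sometimes 45 min); ten mice per time point.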

The subject of experiment [3] is Mus musculus. Description: Anticonvulsant activity following p.o. administration by standard maximal electroshock test in mice. The format is functional. The following applies: po. In a few lines:
as §1

Experiment [4] relates to Mus musculus. Description: Percentage block of the hind-limb tonic-extensor seizure was determined after application of an electric shock to mice for 30 min followed by 50 mg/kg intraperitoneal dose. Type of experiment: functional. An outline of the steps:
as §1

The test system of experiment [5] is Mus musculus. Description: LD50 of compound after ip administration after 24 hrs was determined. Type of experiment: functional.
For experiment [6], the system named is Mus musculus. Description: Percentage block of the hind-limb tonic-extensor seizure was determined after application of an electric shock to mice for 60 min followed by 50 mg/kg intraperitoneal dose. Type of experiment: functional. In a few lines: (§2)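 Mouse MES test: supramaximal seizure from a 50-mA current (60 Hz, 0.20-s) through corneal electrodes. […] Ten mice per time point. Compound given in aqueous solution or in suspension in ca. 0.1% Tween 80 and distilled water. Free food and water except during testing.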

The subject of experiment [7] is Mus musculus. Description: Percentage block of the hind-limb tonic-extensor seizure was determined after application of an electric shock to mice for 120 min followed by 100 mg/kg peroral dose. The following applies: route oral. Type of experiment: functional. An outline of the steps:
as §1

For experiment [8], the system named is Mus musculus. Description: Percentage block of the hind-limb tonic-extensor seizure was determined after application of an electric shock to mice for 30 min followed by 100 mg/kg peroral dose. Type of experiment: functional. The following applies: route oral. An outline of the steps:
as §1

In experiment [9] the test system is Mus musculus. Description: Percentage block of the hind-limb tonic-extensor seizure was determined after application of an electric shock to mice for 120 min followed by 50 mg/kg intraperitoneal dose. Type of experiment: functional. An outline of the steps: as §1
Experiment [10] relates to Mus musculus. The experiment in a line: Percentage block of the hind-limb tonic-extensor seizure was determined after application of an electric shock to mice for 240 min followed by 100 mg/kg peroral dose. Type of experiment: functional. As to conditions: route oral. In a few lines:
as §1

For experiment [11], the system named is Mus musculus. Description: Percentage block of the hind-limb tonic-extensor seizure was determined after application of an electric shock to mice for 240 min followed by 50 mg/kg intraperitoneal dose. The format is functional. In a few lines: as §1
In experiment [12] the test system is Mus musculus. Description: Neurotoxic dose ED50 after po administration in mice at 1 hrs was determined. Type of experiment: functional. An outline of the steps: (§3)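 Neurotoxicity measured in mice with the rotoreel test after oral dosing. TD50 is the neurotoxic dose ED50, read at 1 h (peak time for TD50) and at 4 h (approximate peak time for the MES ED50). Compound was given as an aqueous solution or as a suspension in about 0.1% Tween 80 in distilled water. Animals had free access to food and water except during testing.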

Experiment [13] relates to Mus musculus. The experiment in a line: Percentage block of the hind-limb tonic-extensor seizure was determined after application of an electric shock to mice for 60 min followed by 100 mg/kg peroral dose. Type of experiment: functional. As to conditions: route oral. In a few lines:
as §2

Experiment [14] has as its system Mus musculus. Description: Neurotoxic dose ED50 after po administration in mice at 4 hrs was determined. Type of experiment: functional. In a few lines:
as §3

The subject of experiment [15] is Mus musculus. The experiment in a line: Anticonvulsant activity by using a standard maximal electroshock test (MES) in mice, by intraperitoneal administration of the compound. The following applies: ip. Type of experiment: functional. An outline of the steps: as §1
Experiment [16] concerns Mus musculus. Description: Anticonvulsant activity was determined as percentage of block of the hind-limb tonic-extensor seizure caused by application of an electric shock to mice via corneal electrodes at 30 min by 100 mg/kg intraperitoneal dose. Type of experiment: functional. An outline of the steps:
as §1

For experiment [17], the system named is Mus musculus. Description: Anticonvulsant activity was determined as percentage of block of the hind-limb tonic-extensor seizure caused by application of an electric shock to mice via corneal electrodes at 60 min by 100 mg/kg intraperitoneal dose. The format is functional. An outline of the steps: as §1
Experiment [18] deals with Mus musculus. The experiment in a line: Anticonvulsant activity was determined as percentage of block of the hind-limb tonic-extensor seizure caused by application of an electric shock to mice via corneal electrodes at 60 min by 200 mg/kg peroral dose. The format is functional. The following applies: route oral. An outline of the steps: as §1
Experiment [19] relates to Mus musculus. Description: Anticonvulsant activity was determined as percentage of block of the hind-limb tonic-extensor seizure caused by application of an electric shock to mice via corneal electrodes at 120 min by 100 mg/kg intraperitoneal dose. Type of experiment: functional. An outline of the steps:
as §1

For experiment [20], the system named is Mus musculus. Description: Anticonvulsant activity was determined as percentage of block of the hind-limb tonic-extensor seizure caused by application of an electric shock to mice via corneal electrodes at 120 min by 200 mg/kg peroral dose. Type of experiment: functional. As to conditions: route oral. An outline of the steps: as §1
For experiment [21], the system named is Mus musculus. The experiment in a line: Anticonvulsant activity was determined as percentage of block of the hind-limb tonic-extensor seizure caused by application of an electric shock to mice via corneal electrodes at 240 min by 200 mg/kg peroral dose. The format is functional. As to conditions: route oral. An outline of the steps:
as §1

Experiment [22] relates to Mus musculus. Description: Percentage block of the hind-limb tonic-extensor seizure was determined after application of an electric shock to mice for 30 min followed by 200 mg/kg peroral dose. Type of experiment: functional. As to conditions: route oral. An outline of the steps:
as §1

For experiment [23], the system named is Mus musculus. The experiment in a line: Anticonvulsant activity was determined as percentage of block of the hind-limb tonic-extensor seizure caused by application of an electric shock to mice via corneal electrodes at 240 min by 100 mg/kg intraperitoneal dose. Type of experiment: functional. An outline of the steps:
as §1

Experiment [24] deals with Mus musculus. The experiment in a line: Anticonvulsant activity by using a standard maximal electroshock test (MES) in mice, by 100 mg/kg intraperitoneal administration of the compound; I=inactive, 0-10% block. The format is functional, organism-based. On the set-up: dose 100 mg/kg. In a few lines: as §1
Experiment [25] has as its system Mus musculus. Description: Anticonvulsant activity by using a standard maximal electroshock test (MES) in mice, by 200 mg/kg peroral administration of the compound; I=inactive, 0-10% block. The format is functional, organism-based. On the set-up: dose 200 mg/kg. In a few lines:
as §1

Experiment [26] deals with Mus musculus. Description: Percentage block of the hind-limb tonic-extensor seizure was determined after application of an electric shock to mice for 60 min followed by 100 mg/kg intraperitoneal dose. Type of experiment: functional. An outline of the steps:
as §1

In experiment [27] the test system is Mus musculus. Description: Percentage block of the hind-limb tonic-extensor seizure was determined after application of an electric shock to mice for 120 min followed by 100 mg/kg intraperitoneal dose. Type of experiment: functional. An outline of the steps: as §1
The subject of experiment [28] is Mus musculus. Description: Percentage block of the hind-limb tonic-extensor seizure was determined after application of an electric shock to mice for 120 min followed by 200 mg/kg peroral dose. The format is functional. As to conditions: route oral. In a few lines: as §1
Experiment [29] concerns Mus musculus. Description: Percentage block of the hind-limb tonic-extensor seizure was determined after application of an electric shock to mice for 30 min followed by 100 mg/kg intraperitoneal dose. Type of experiment: functional. An outline of the steps: as §1
Experiment [30] has as its system Mus musculus. Description: Percentage block of the hind-limb tonic-extensor seizure was determined after application of an electric shock to mice for 240 min followed by 100 mg/kg intraperitoneal dose. Type of experiment: functional. An outline of the steps: as §1
The subject of experiment [31] is Mus musculus. Description: Percentage block of the hind-limb tonic-extensor seizure was determined after application of an electric shock to mice for 240 min followed by 200 mg/kg peroral dose. The format is functional. The following applies: route oral. An outline of the steps: as §1
The subject of experiment [32] is Mus musculus. The experiment in a line: Percentage block of the hind-limb tonic-extensor seizure was determined after application of an electric shock to mice for followed by 200 mg/kg peroral dose. As to conditions: route oral.

Turning to `CC1(C)OC2C3OC(C)(C)O[C@]3(COC(N)=O)OC[C@H]2O1` (some centres undefined), the ED50 result with Mus musculus [1] was “inactive”.

For the molecule `CC1(C)O[C@@H]2[C@@H](CO[C@@]3(COS(N)(=O)=O)OC(C)(C)O[C@@H]23)O1` [TOPIRAMATE], the 50% effective dose (ED50) worked out at 64 mg/kg in the experiment on Mus musculus [2] and 61 mg/kg with Mus musculus [3]. The Block in the experiment with Mus musculus [4] was found to be 20%; with Mus musculus [6] it was 60%; with Mus musculus [7], 80%; with Mus musculus [8] it was 40%; with Mus musculus [9] it was 70%; in the experiment on Mus musculus [10], 100%. Also, the Block with Mus musculus [11] came out at 50%; in the experiment on Mus musculus [13], 80%. Further, the LD50 in the experiment on Mus musculus [5] is > 1000 mg/kg. In addition, the TD50 was 407 mg/kg in the experiment with Mus musculus [12] and 1100 mg/kg in the experiment with Mus musculus [14].

On to `NS(=O)(=O)OCC1COC2(CCCCC2)O1` (centres undefined), for which the ED50 in the experiment on Mus musculus [15] is 169 mg/kg; with Mus musculus [3], ~150 mg/kg. Also, the Block was found to be 30% in the experiment on Mus musculus [16]; 10% with Mus musculus [17]; 30% in the experiment with Mus musculus [18]; 0% in the experiment with Mus musculus [19]; 20% in the experiment with Mus musculus [20]; 10% in the experiment with Mus musculus [21]. In addition, the Block in the experiment with Mus musculus [22] was determined as 70%; in the experiment on Mus musculus [23], 0%.

For `CC1(C)C2CCC(COS(N)(=O)=O)C1C2` (centres undefined), the ED50 entry in the experiment with Mus musculus [24] and with Mus musculus [25] was “inactive” throughout. In addition, the Block in the experiment on Mus musculus [26] is listed as 10%; with Mus musculus [27] it was 0%; in the experiment on Mus musculus [28], 10%; with Mus musculus [29], 10%; with Mus musculus [22], 10%; in the experiment on Mus musculus [30], 0%. In addition, the Block is recorded as 0% in the experiment with Mus musculus [31] and 10% in the experiment on Mus musculus [32].
